From ChEMBL document CHEMBL1149321, “Synthesis, radiosynthesis, and biological evaluation of carbon-11 and iodine-123 labeled 2beta-carbomethoxy-3beta-[4'-((Z)-2-haloethenyl)phenyl]tropanes: candidate radioligands for in vivo imaging of the serotonin transporter” (J Med Chem, 2004)

Assays:
Rattus norvegicus [1] = test: Distribution of the radio labelled compound in blood of rat brain after intravenous administration in presence of RTI-113 after 60 min; type: ADME, organism-based; details: in vivo, 1 h
Summary of the method: (§1)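 Male Sprague–Dawley rats (200–250 g), ketamine/xylazine anesthesia, tail-vein cannula. Blocker (4 mg/kg) or nothing given 15 min before iv [123I]ZIET in 10% ethanol/saline. Killed 60 min post-tracer.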

Rattus norvegicus [2] = test: Distribution in hippocampus of rat brain after intravenous administration by using [123I]ZIET after 5 min; type: ADME, organism-based; details: in vivo
Summary of the method: (§2)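 Male Sprague–Dawley rats (200–250 g), fed ad libitum, given ~20 μCi radiotracer iv via tail-vein cannula in 0.2 mL 10% ethanol/saline under ketamine/xylazine im anesthesia. Killed at 5, 30, 60 or 120 min (n = 5; n = 4 at 120 min). Brain regions dissected, weighed, gamma-counted with dose standards, decay-corrected; mean %ID/g ± SE.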

Rattus norvegicus [3] = test: Distribution of the radio labelled compound in blood of rat brain after intravenous administration in presence of citalopram after 60 min; type: ADME, organism-based; details: in vivo, 1 h; summary of the method: as §1
Rattus norvegicus [4] = test: Distribution in blood of rat brain after intravenous administration by using [123I]ZIET after 5 min; type: ADME, organism-based; details: in vivo; summary of the method: as §2
Rattus norvegicus [5] = test: Distribution in blood […] after intravenous administration by using [123I]-ZIET after 60 min; type: ADME, organism-based; details: in vivo, 1 h; summary of the method: as §2
[6] = Ratio of radioactivity in hypothalamus of rat brain to that of rat cerebellum after intravenous administration after 30 min; type: functional
Summary of the method: (§3)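 Male Sprague–Dawley rats (200–250 g) given ~20 μCi [123I] tracer iv in 0.2 mL 10% ethanol/saline under ketamine/xylazine; killed at 5, 30, 60, 120 min (n = 5; n = 4 at 120 min). Brain regions dissected, gamma counted, decay-corrected to %ID/g; regional uptake divided by cerebellum.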

[7] = Ratio of radioactivity in rest of rat brain to that of rat cerebellum after intravenous administration after 60 min; type: functional; summary of the method: as §3
Rattus norvegicus [8] = test: Distribution of the radio labelled compound in brainstem of rat brain after intravenous administration in absence of blocker after 60 min; type: ADME, organism-based; details: in vivo, 1 h; summary of the method: as §1
[9] = Ratio of radioactivity in striatum of rat brain to that of rat cerebellum after intravenous administration after 30 min; type: functional; summary of the method: as §3
[10] = Ratio of radioactivity in brainstem of rat brain to that of rat cerebellum after intravenous administration after 60 min; type: functional; summary of the method: as §3
Rattus norvegicus [11] = test: Distribution in brainstem of rat brain after intravenous administration by using [123I]ZIET after 60 min; type: ADME, organism-based; details: in vivo, 1 h; summary of the method: as §2
Rattus norvegicus [12] = test: Distribution in frontal cortex of rat brain after intravenous administration by using [123I]ZIET after 5 min; type: ADME, organism-based; details: in vivo; summary of the method: as §2
Rattus norvegicus [13] = test: Distribution in striatum of rat brain after intravenous administration by using [123I]-ZIET after 30 min; type: ADME, organism-based; details: in vivo, 0.5 h; summary of the method: as §2
Rattus norvegicus [14] = test: Distribution of the radio labelled compound in brainstem of rat brain after intravenous administration in presence of citalopram after 60 min; type: ADME, organism-based; details: in vivo, 1 h; summary of the method: as §1
Rattus norvegicus [15] = test: Distribution in hypothalamus of rat brain after intravenous administration by using [123I]ZIET after 60 min; type: ADME, organism-based; details: in vivo, 1 h; summary of the method: as §2
[16] = Ratio of radioactivity in hippocampus of rat brain to that of rat cerebellum after intravenous administration after 30 min; type: functional; summary of the method: as §3
[17] = Ratio of radioactivity in hypothalamus of rat brain to that of rat cerebellum after intravenous administration after 60 min; type: functional; summary of the method: as §3
Rattus norvegicus [18] = test: Distribution of the radio labelled compound in blood of rat brain after intravenous administration in presence of reboxetine after 60 min; type: ADME, organism-based; details: in vivo, 1 h; summary of the method: as §1
Rattus norvegicus [19] = test: Distribution of the radio labelled compound in thyroid of rat brain after intravenous administration in presence of reboxetine after 60 min; type: ADME, organism-based, Thyroid gland; details: in vivo, 1 h
Summary of the method: (§4)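 Male Sprague–Dawley rats (200–250 g) under ketamine/xylazine anaesthesia with tail-vein cannulas. Blocker or none given 15 min before ~20 μCi [123I] tracer iv in 0.2 mL 10% ethanol/saline; blocker dose 4 mg/kg.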

Rattus norvegicus [20] = test: Distribution of the radio labelled compound in hippocampus of rat brain after intravenous administration in presence of RTI-113 after 60 min; type: ADME, organism-based; details: in vivo, 1 h; summary of the method: as §4
[21] = Ratio of radioactivity in hypothalamus of rat brain to that of rat cerebellum after intravenous administration after 5 min; type: functional; summary of the method: as §3
[22] = Ratio of radioactivity in hypothalamus of rat brain to that of rat cerebellum after intravenous administration after 120 min; type: functional; summary of the method: as §3
Rattus norvegicus [23] = test: Distribution in rest of rat brain after intravenous administration by using [123I]ZIET after 120 min; type: ADME, organism-based; details: in vivo, 2 h; summary of the method: as §2
Rattus norvegicus [24] = test: Distribution in occipital cortex of rat brain after intravenous administration by using [123I]ZIET after 120 min; type: ADME, organism-based; details: in vivo, 2 h; summary of the method: as §2
Rattus norvegicus [25] = test: Distribution in hypothalamus of rat brain after intravenous administration by using [123I]ZIET after 5 min; type: ADME, organism-based; details: in vivo; summary of the method: as §2
[26] = Ratio of radioactivity in hippocampus of rat brain to that of rat cerebellum after intravenous administration after 60 min; type: functional; summary of the method: as §3
[27] = Ratio of radioactivity in hippocampus of rat brain to that of rat cerebellum after intravenous administration after 120 min; type: functional; summary of the method: as §3
Rattus norvegicus [28] = test: Distribution in frontal cortex of rat brain after intravenous administration by using [123I]ZIET after 120 min; type: ADME, organism-based; details: in vivo, 2 h; summary of the method: as §2
Rattus norvegicus [29] = test: Distribution of the radio labelled compound in occipital cortex of rat brain after intravenous administration in presence of reboxetine after 60 min; type: ADME, organism-based; details: in vivo, 1 h; summary of the method: as §4
[30] = Ratio of radioactivity in frontal cortex of rat brain to that of rat cerebellum after intravenous administration after 60 min; type: functional; summary of the method: as §3
Rattus norvegicus [31] = test: Distribution in cerebellum of rat brain after intravenous administration by using [123I]ZIET after 5 min; type: ADME, organism-based; details: in vivo; summary of the method: as §2
Rattus norvegicus [32] = test: Distribution in thyroid of rat brain after intravenous administration by using [123I]ZIET after 60 min; type: ADME, organism-based, Thyroid gland; details: in vivo, 1 h; summary of the method: as §2
Rattus norvegicus [33] = test: Distribution of the radio labelled compound in cerebellum of rat brain after intravenous administration in presence of reboxetine after 60 min; type: ADME, organism-based; details: in vivo, 1 h; summary of the method: as §4
[34] = Ratio of radioactivity in brainstem of rat brain to that of rat cerebellum after intravenous administration after 30 min; type: functional; summary of the method: as §3
[35] = Ratio of radioactivity in occipital cortex of rat brain to that of rat cerebellum after intravenous administration after 120 min; type: functional; summary of the method: as §3
[36] = Ratio of radioactivity in hippocampus of rat brain to that of rat cerebellum after intravenous administration after 5 min; type: functional; summary of the method: as §3
Rattus norvegicus [37] = test: Distribution in frontal cortex of rat brain after intravenous administration by using [123I]ZIET after 60 min; type: ADME, organism-based; details: in vivo, 1 h; summary of the method: as §2
Rattus norvegicus [38] = test: Distribution in brainstem of rat brain after intravenous administration by using [123I]ZIET after 120 min; type: ADME, organism-based; details: in vivo, 2 h; summary of the method: as §2
Rattus norvegicus [39] = test: Distribution in occipital cortex of rat brain after intravenous administration by using [123I]ZIET after 60 min; type: ADME, organism-based; details: in vivo, 1 h; summary of the method: as §2
Rattus norvegicus [40] = test: Distribution in occipital cortex of rat brain after intravenous administration by using [123I]ZIET after 5 min; type: ADME, organism-based; details: in vivo; summary of the method: as §2
Rattus norvegicus [41] = test: Distribution of the radio labelled compound in hippocampus of rat brain after intravenous administration in absence of blocker after 60 min; type: ADME, organism-based; details: in vivo, 1 h; summary of the method: as §4
Rattus norvegicus [42] = test: Distribution of the radio labelled compound in hypothalamus of rat brain after intravenous administration in presence of reboxetine after 60 min; type: ADME, organism-based; details: in vivo, 1 h; summary of the method: as §4
Rattus norvegicus [43] = test: Distribution in brainstem of rat brain after intravenous administration by using [123I]ZIET after 5 min; type: ADME, organism-based; details: in vivo; summary of the method: as §2
Rattus norvegicus [44] = test: Distribution in cerebellum of rat brain after intravenous administration by using [123I]ZIET after 60 min; type: ADME, organism-based; details: in vivo, 1 h; summary of the method: as §2
Rattus norvegicus [45] = test: Distribution in hippocampus of rat brain after intravenous administration by using [123I]ZIET after 60 min; type: ADME, organism-based; details: in vivo, 1 h; summary of the method: as §2

Compound: COC(=O)C1C(c2ccc(/C=C\[123I])cc2)CC2CCC1N2C (stereo not given)
- Activity (Rattus norvegicus [1]): 0.24
- Activity (Rattus norvegicus [2]): 0.38
- Activity (Rattus norvegicus [3]): 0.21
- Activity (Rattus norvegicus [4]): 0.45
- Activity (Rattus norvegicus [5]): 0.43
- Ratio [6]: 1.6
- Ratio [7]: 2
- Activity (Rattus norvegicus [8]): 0.33
- Ratio [9]: 1.8
- Ratio [10]: 2
- Activity (Rattus norvegicus [11]): 0.54
- Activity (Rattus norvegicus [12]): 0.45
- Activity (Rattus norvegicus [13]): 0.76
- Activity (Rattus norvegicus [14]): 0.14
- Activity (Rattus norvegicus [15]): 0.69
- Ratio [16]: 1.7
- Ratio [17]: 2.6
- Activity (Rattus norvegicus [18]): 0.26
- Activity (Rattus norvegicus [19]): 1.12
- Activity (Rattus norvegicus [20]): 0.42
- Ratio [21]: 1.1
- Ratio [22]: 4.3
- Activity (Rattus norvegicus [23]): 0.39
- Activity (Rattus norvegicus [24]): 0.42
- Activity (Rattus norvegicus [25]): 0.36
- Ratio [26]: 2.3
- Ratio [27]: 3.4
- Activity (Rattus norvegicus [28]): 0.48
- Activity (Rattus norvegicus [29]): 0.42
- Ratio [30]: 2.6
- Activity (Rattus norvegicus [31]): 0.34
- Activity (Rattus norvegicus [32]): 1.11
- Activity (Rattus norvegicus [33]): 0.15
- Ratio [34]: 1.5
- Ratio [35]: 3
- Ratio [36]: 1.1
- Activity (Rattus norvegicus [37]): 0.71
- Activity (Rattus norvegicus [38]): 0.41
- Activity (Rattus norvegicus [39]): 0.63
- Activity (Rattus norvegicus [40]): 0.45
- Activity (Rattus norvegicus [41]): 0.4
- Activity (Rattus norvegicus [42]): 0.46
- Activity (Rattus norvegicus [43]): 0.35
- Activity (Rattus norvegicus [44]): 0.27
- Activity (Rattus norvegicus [45]): 0.63
